Screening results as filed in PubChem BioAssay.
Rows were chosen to be rich in hits. Some 1.8% of all compounds tested hit in one or more screens of this group.
M5 antag – blocks acetylcholine activation of human M5 receptor; CHO-hM5 cells, Fluo-8 calcium fluorescence, ACh EC80; inhibition, % at 3 µM; 360,000 compounds, 0.59% hits; AID 624040;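 active = inhibition above a per-plate cutoff, the mean of that plate's test compounds plus 3 SD, cut at about 27% in these data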;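 also: 0% = acetylcholine EC80 with DMSO and 100% = DMSO without agonist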
M4 PAM – potentiates acetylcholine response at human M4 receptor. P08173. CHO-K1 hM4/Gqi5, Fluo-8 calcium fluorescence, ACh EC20; 0% = ACh EC20, 100% = maximal ACh. activation, % at 3 µM. 360,000 compounds, 0.4% hits;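 active = activation above its plate's cutoff, the mean activation of sample wells plus 3 SD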
Target sequence (P08173 whole entry, looked up): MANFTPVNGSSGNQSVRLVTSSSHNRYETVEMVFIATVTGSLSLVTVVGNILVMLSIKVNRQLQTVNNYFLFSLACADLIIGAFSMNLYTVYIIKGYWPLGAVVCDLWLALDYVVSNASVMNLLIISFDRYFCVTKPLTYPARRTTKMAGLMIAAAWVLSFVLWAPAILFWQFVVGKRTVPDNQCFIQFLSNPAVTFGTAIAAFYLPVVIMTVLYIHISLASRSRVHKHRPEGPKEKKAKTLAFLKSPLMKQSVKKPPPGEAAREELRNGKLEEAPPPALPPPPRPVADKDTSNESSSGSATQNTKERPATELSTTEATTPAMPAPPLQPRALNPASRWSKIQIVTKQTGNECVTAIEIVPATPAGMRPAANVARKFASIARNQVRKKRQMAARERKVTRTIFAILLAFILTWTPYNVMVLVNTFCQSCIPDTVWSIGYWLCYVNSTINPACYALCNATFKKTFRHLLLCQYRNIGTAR
CHRM4 antagonist – blocks acetylcholine activation of human M4 receptor; P08173; CHO-hM4 cells, ACh EC80, Fluo-8 calcium fluorescence; inhibition, % at 3 µM; 360,000 compounds, 0.73% hits; AID 624125;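 active = inhibition above its plate's cutoff, the mean inhibition of sample wells plus 3 SD, cut at about 27% in these data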;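 also: 0% = acetylcholine EC80 with DMSO and 100% = DMSO without agonist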
M5 ag – CHRM5 agonism in calcium assay. 360,000 compounds, 0.19% hits. activation, % at 3 µM. P08912. CHO-K1 hM5 cells, Fluo-8 calcium fluorescence; 0% DMSO wells, 100% maximal acetylcholine response;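 active = activation above the run's mean over test compounds plus 3 SD, cut at about 23% in these data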;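 also: signal is peak over basal fluorescence ratio across the kinetic read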
CHRM5 PAM – positive allosteric modulators of human muscarinic M5 receptor. CHO-K1 hM5, Fluo-8 calcium, ACh EC20 PAM; 0% = ACh EC20, 100% = ACh EC100. activation, % at 3 µM. 360,000 compounds, 0.3% hits;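 active = activation above the run cutoff, the mean activation of all test compounds plus 3 SD, cut at about 18% in these data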
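Assay system: CHO-K1 hM5 cells. Also added: acetylcholine at EC20 concentration, added after compound. Dosing: 3 µM, single dose. Times: compound preincubation 140 s before EC20 acetylcholine addition. Signal: Fluo-8 calcium fluorescence. Measure: % activation relative to EC20 and EC100 ACh responses. Repeats: singlicate, one well per test compound.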
CHRM4 agonist – agonists of human muscarinic M4 receptor (CHRM4). P08173. CHO-K1 hM4/Gqi5, Fluo-8 calcium fluorescence; vehicle 0%, full acetylcholine response 100%. activation, % at 3 µM. 360,000 compounds, 0.14% hits. AID 624127;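 active = activation above the run mean over all test wells plus 3 SD, cut at about 32% in these data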;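 also: peak over basal fluorescence ratio per well then scaled between controls; 0% = DMSO wells and 100% = acetylcholine at EC100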
Starred values were filed as active, the others as inactive.

SMILES	M5 antag	M4 PAM	CHRM4 antagonist	M5 ag	CHRM5 PAM	CHRM4 agonist
Fc1cccc(Cc2c(-c3ccccc3)nc3c4ccccc4ccn23)c1	-12.7	-0.2	-4.3	-1.7	6.8	0.2
COc1ccc2c3c([nH]c2c1)[C@H]1C[C@H]2[C@H](C[C@@H](O)[C@H](OC)[C@H]2C(=O)O)CN1CC3	14.7	-16.1	46.2*	0.6	-18.0	1.8
COc1ccccc1NC(=O)c1ccc(NC(=O)COC(=O)C2(C)CC2(Cl)Cl)cc1 (stereo not given)	28.8*	-15.1	8.1	1.8	-19.2	16.5
O=C(Cc1ccc(Cl)cc1)N1CCC2(CC1)NCCc1[nH]cnc12	1.8	-0.6	-1.1	-2.3	3.9	0.8
Cc1cccc(CN2C(=O)/C(=C\c3ccc(C(=O)NCCN4CCOCC4)cc3)Sc3ccccc32)c1	31.5*	-10.1	18.2	-1.6	-12.7	23.2
CCOC(=O)c1c(C)[nH]c(C(=O)CN2C(=O)NC(C)(c3ccc(C)cc3)C2=O)c1C (stereo not given)	4.9	8.6	-2.5	27.3*	1.8	21.0
CN(C)CC/C=C1/c2ccccc2Sc2ccc(Cl)cc21	98.7*	-19.0	98.8*	0.9	-18.1	9.1
Cc1ccc(Cl)cc1N1CCN(C(=O)C(C)n2ncn3cccc3c2=O)CC1 (stereo not given)	2.7	-7.1	-25.9	3.0	-15.1	19.8
CN1CCCC(C#CC(O)(c2ccccc2)c2ccccc2)C1 (stereo not given)	97.9*	-23.6	74.1*	-10.8	-19.8	1.2
CC[N+](CC)(CC)CC(=O)Nc1c(C)cccc1C	-3.7	-9.6	35.5*	29.6*	-14.9	1.4
Nc1nc2ccc(Cl)cc2cc1C(=O)NCCc1ccc(Cl)cc1Cl	12.7	5.0	-4.2	2.0	-6.3	4.2
O=C(CN1CCCCC1)N1c2ccccc2CCc2ccccc21	49.3*	-22.4	76.6*	-6.5	-17.7	0.8
Cc1ccc(OCCC(=O)OC(C)C(=O)Nc2c(C)n(C)n(-c3ccccc3)c2=O)cc1 (stereo not given)	1.8	-7.6	0.1	-4.4	2.7	-0.3
O=C(NCC1CCCO1)c1cccs1 (stereo not given)	-6.0	35.6*	5.5	3.9	2.1	0.6
COc1cc(/C=N/N2C(=O)CSC2=S)cc(Br)c1O	10.0	-30.4	8.5	55.7*	-21.3	69.4*
COCc1ccc(CN2CCCC(CCC(=O)NCc3ccc(C)o3)C2)o1 (stereo not given)	-7.1	3.2	-14.0	-0.9	7.5	0.8
CCN(CC)c1ccc2nc3ccc(N)cc3[n+](-c3ccccc3)c2c1	4.3	-2.3	6.0	-6.3	4.4	2.9
COc1ccc(NS(=O)(=O)c2ccc(-c3coc(C)n3)cc2)cc1	-5.1	5.3	0.5	4.9	2.8	9.7
COC(=O)[C@]1(CC(C)C)N[C@H](c2ccc(-c3ccc(Cl)c(Cl)c3)cc2)[C@@H]2C(=O)N(C)C(=O)[C@@H]21	3.5	-3.2	-16.4	3.3	8.3	1.8
Cn1ccnc1C1CCCCN1Cc1nc(-c2ccc3c(c2)OCO3)no1 (stereo not given)	14.9	-25.1	26.6*	-20.6	-26.3	-0.6
CN(C)CC/C=C1/c2ccccc2Sc2c(O)cc(Cl)cc21	98.4*	-14.6	50.3*	-6.3	-16.4	2.3
CCCCn1c(N)c(N(CC(C)C)C(=O)c2cccc(S(=O)(=O)N3CCCCC3)c2)c(=O)[nH]c1=O	8.2	21.6*	5.2	-0.4	-3.3	0.1
C=CCn1c(SCCN)nnc1-c1cccc(S(=O)(=O)N2CCOCC2)c1	10.9	-3.9	5.0	-2.2	2.9	0.3
C1CC2CN(c3nc4nonc4nc3N3CCSCC3)CCN2C1 (stereo not given)	0.1	-10.1	9.0	-8.4	-4.6	0.9
COc1cccc(CNC(=O)CCS(=O)(=O)Cc2ccc(C)cc2)c1	4.0	-0.1	-0.3	-6.3	-3.4	-1.2
SMILES	M5 antag	M4 PAM	CHRM4 antagonist	M5 ag	CHRM5 PAM	CHRM4 agonist
Cc1ccc(OCCCCn2ccnc2C)c(C)c1	7.0	-8.3	-6.5	-11.7	-17.0	13.2
CN(CC(=O)Nc1ccc(Cl)c(Cl)c1)CC(=O)Nc1ccc2c(c1)OCO2	10.6	6.2	1.4	3.3	-3.5	7.8
O=C1CSC(c2ccccn2)N1c1ccccc1F (stereo not given)	30.3*	5.8	-4.5	-1.3	-6.5	0.3
COc1ccc(S(=O)(=O)N2CCCCC2C(=O)O)cc1OC (stereo not given)	-1.6	-0.2	3.2	-2.7	20.9*	0.6
CC1CCN(c2ccc3c(c2)S(=O)(=O)c2cccc(C(=O)NC[C@@H]4CCCO4)c2C3=O)CC1	24.3	-13.9	16.4	11.6	-30.1	28.0
CC(=O)NCCC(=O)NCc1ccc(F)cc1	-11.8	22.0*	0.5	1.3	-9.0	1.1
O=C(NC1CCCCC1)C1CC(=O)N(Cc2ccccc2)C1 (stereo not given)	15.1	4.5	5.6	-1.5	0.2	1.1
Cc1ccc([N+](=O)[O-])cc1NC(=O)Nc1cccc(F)c1	30.4*	-15.7	22.5	9.8	-16.8	22.5
Cc1cc(OCC(=O)Nc2cccc(S(=O)(=O)N3CCCCC3)c2)ccc1Cl	14.3	-6.7	3.6	1.6	-15.2	4.8
O=C(Nc1ccc(Cl)cc1)Nc1nc(-c2ccccc2O)cs1	35.6*	-22.5	29.3*	7.7	-30.7	17.7
CCCC(=O)Nc1cccc(-c2nc3ccccc3c(=O)o2)c1	-0.3	25.2*	5.9	-1.4	10.2	-1.1
Cc1ccc(-c2c[n+](CC(=O)Nc3c(C)cccc3C)c3n2CCC3)cc1	-15.0	-9.0	2.5	-1.2	16.2	-0.3
Cc1sc2nc(CN3CCOCC3)nc(N3CCC(C(N)=O)CC3)c2c1C	3.9	20.9*	1.6	1.1	-14.2	4.3
Cc1cc(Cl)ccc1-c1cc2nc(NCCCN(C)C)n(C)c(=O)c2s1	0.7	5.9	-3.8	-3.3	1.2	0.8
CS(=O)(=O)c1ccc(C(=O)OCC(=O)N2CCN(CCC3CCCCC3)CC2)cc1[N+](=O)[O-]	10.6	-14.2	29.5*	-3.1	-5.5	6.2
O=S(=O)(/N=C(/Nc1cccnc1)c1ccccc1)c1ccc(F)cc1F	5.0	1.6	9.6	-3.2	6.3	-0.1
CCOc1cc(/C=C2\SC(=S)N(Nc3ccccc3)C2=O)ccc1O	21.5	-16.9	25.4	20.4	-7.8	21.5
